Results as given in publication PMC10598825 (JACS Au, 2023).
Residue numbers refer to the chain shown, from its start.

How the values were obtained:
WT BcTSPO = molecular target: T1, WT BcTSPO (Bacillus cereus, UniProt Q81BL7); assay: PpIX degradation activity assay; type: biochemical; conditions: WT TSPO in nanodiscs, PpIX:TSPO 1:1, light exposure
T1 sequence (Q81BL7 1-153): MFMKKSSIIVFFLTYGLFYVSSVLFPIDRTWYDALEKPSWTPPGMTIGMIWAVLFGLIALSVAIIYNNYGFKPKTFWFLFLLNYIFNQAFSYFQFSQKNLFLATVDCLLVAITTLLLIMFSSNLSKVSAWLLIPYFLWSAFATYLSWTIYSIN
Outline: (§1)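 His10-tagged Bacillus cereus TSPO (C107S cysteine-free background) was expressed in E. coli BL21(DE3) pLysS, Ni-purified in β-DDM, then reconstituted into MSP1D1 nanodiscs with POPC:POPE 60:40 (TSPO/MSP/lipid/cholate 1/4/270/540). PpIX and loaded nanodiscs were mixed 1:1 molar in a 1 mm quartz cuvette. Emission at 633 nm was recorded in pulses of 60 s continuous illumination. V0 was taken as the absolute slope of a linear fit to the first three points (~120 s). Triplicate, mean ± SE.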

[1] = molecular target: T2, BcTSPO 34/102 double-cysteine variant (Bacillus cereus, UniProt Q81BL7, A34C/C107S/L102C); assay: PpIX degradation activity assay; type: biochemical; conditions: TSPO 34/102 in nanodiscs, PpIX:TSPO 1:1
T2 sequence (Q81BL7 1-153 A34C/L102C/C107S): T1 sequence (Q81BL7 1-153) with A34C, L102C, C107S
Outline: as §1

[2] = molecular target: T3, BcTSPO 34/151 double-cysteine variant (Bacillus cereus, UniProt Q81BL7, A34C/C107S/S151C); assay: PpIX degradation activity assay; type: biochemical; conditions: TSPO 34/151 in nanodiscs, PpIX:TSPO 1:1
T3 sequence (Q81BL7 1-153 A34C/C107S/S151C): T1 sequence (Q81BL7 1-153) with A34C, C107S, S151C
Outline: as §1

[3] = molecular target: T4, BcTSPO 23/151 double-cysteine variant (Bacillus cereus, UniProt Q81BL7, C107S/S151C/V23C); assay: PpIX degradation activity assay; type: biochemical; conditions: TSPO 23/151 in nanodiscs, PpIX:TSPO 1:1
T4 sequence (Q81BL7 1-153 V23C/C107S/S151C): T1 sequence (Q81BL7 1-153) with V23C, C107S, S151C
Outline: as §1

BcTSPO W51F [4] = molecular target: T5, BcTSPO W51F (Bacillus cereus, UniProt Q81BL7, C107S/W51F); assay: PpIX degradation activity assay; type: biochemical; conditions: TSPO W51F in nanodiscs, PpIX:TSPO 1:1
T5 sequence (Q81BL7 1-153 W51F/C107S): T1 sequence (Q81BL7 1-153) with W51F, C107S
Outline: as §1

[5] = molecular target: T6, BcTSPO 23/35 double-cysteine variant (Bacillus cereus, UniProt Q81BL7, C107S/L35C/V23C); assay: PpIX degradation activity assay; type: biochemical; conditions: TSPO 23/35 in nanodiscs, PpIX:TSPO 1:1
T6 sequence (Q81BL7 1-153 V23C/L35C/C107S): T1 sequence (Q81BL7 1-153) with V23C, L35C, C107S
Outline: as §1

BcTSPO 34/102-D33P [6] = molecular target: T7, BcTSPO 34/102-D33P (Bacillus cereus, UniProt Q81BL7, A34C/C107S/D33P/L102C); assay: PpIX degradation activity assay; type: biochemical; conditions: TSPO 34/102-D33P in nanodiscs, PpIX:TSPO 1:1
T7 sequence (Q81BL7 1-153 D33P/A34C/L102C/C107S): T1 sequence (Q81BL7 1-153) with D33P, A34C, L102C, C107S
Outline: as §1

BcTSPO 34/102-K98E [7] = molecular target: T8, BcTSPO 34/102-K98E (Bacillus cereus, UniProt Q81BL7, A34C/C107S/K98E/L102C); assay: PpIX degradation activity assay; type: biochemical; conditions: TSPO 34/102-K98E in nanodiscs, PpIX:TSPO 1:1
T8 sequence (Q81BL7 1-153 A34C/K98E/L102C/C107S): T1 sequence (Q81BL7 1-153) with A34C, K98E, L102C, C107S
Outline: as §1

BcTSPO 34/151-D33P [8] = molecular target: T9, BcTSPO 34/151-D33P (Bacillus cereus, UniProt Q81BL7, A34C/C107S/D33P/S151C); assay: PpIX degradation activity assay; type: biochemical; conditions: TSPO 34/151-D33P in nanodiscs, PpIX:TSPO 1:1
T9 sequence (Q81BL7 1-153 D33P/A34C/C107S/S151C): T1 sequence (Q81BL7 1-153) with D33P, A34C, C107S, S151C
Outline: as §1

BcTSPO 34/151-K98E [9] = molecular target: T10, BcTSPO 34/151-K98E (Bacillus cereus, UniProt Q81BL7, A34C/C107S/K98E/S151C); assay: PpIX degradation activity assay; type: biochemical; conditions: TSPO 34/151-K98E in nanodiscs, PpIX:TSPO 1:1
T10 sequence (Q81BL7 1-153 A34C/K98E/C107S/S151C): T1 sequence (Q81BL7 1-153) with A34C, K98E, C107S, S151C
Outline: as §1

BcTSPO W138F [10] = molecular target: T11, BcTSPO W138F (Bacillus cereus, UniProt Q81BL7, C107S/W138F); assay: PpIX degradation activity assay; type: biochemical; conditions: TSPO W138F in nanodiscs, PpIX:TSPO 1:1
T11 sequence (Q81BL7 1-153 C107S/W138F): T1 sequence (Q81BL7 1-153) with C107S, W138F
Outline: as §1

BcTSPO 34/151-W138F [11] = molecular target: T12, BcTSPO 34/151-W138F (Bacillus cereus, UniProt Q81BL7, A34C/C107S/S151C/W138F); assay: PpIX degradation activity assay; type: biochemical; conditions: TSPO 34/151-W138F in nanodiscs, PpIX:TSPO 1:1
T12 sequence (Q81BL7 1-153 A34C/C107S/W138F/S151C): T1 sequence (Q81BL7 1-153) with A34C, C107S, W138F, S151C
Outline: as §1

BcTSPO S22C-PEG = assay: Tryptophan fluorescence quenching binding assay; parameters: species or system Bacillus cereus; conditions: DDM-solubilized TSPO S22C conjugated with 5 kDa PEG; higher than WT
BcTSPO W51F [12] = molecular target: T5, BcTSPO W51F; assay: Tryptophan fluorescence quenching binding assay; conditions: detergent-solubilized TSPO W51F; in words
BcTSPO 34/151-D33P [13] = molecular target: T9, BcTSPO 34/151-D33P; assay: Tryptophan fluorescence quenching binding assay; conditions: detergent-solubilized TSPO 34/151-D33P; in words
BcTSPO 34/151-K98E [14] = molecular target: T10, BcTSPO 34/151-K98E; assay: Tryptophan fluorescence quenching binding assay; conditions: detergent-solubilized TSPO 34/151-K98E; in words
BcTSPO 34/102-D33P [15] = molecular target: T7, BcTSPO 34/102-D33P; assay: Tryptophan fluorescence quenching binding assay; conditions: detergent-solubilized TSPO 34/102-D33P; in words
BcTSPO 34/102-K98E [16] = molecular target: T8, BcTSPO 34/102-K98E; assay: Tryptophan fluorescence quenching binding assay; conditions: detergent-solubilized TSPO 34/102-K98E; in words
[17] = molecular target: T6, BcTSPO 23/35 double-cysteine variant; assay: Tryptophan fluorescence quenching binding assay; conditions: detergent-solubilized TSPO 23/35; in words
BcTSPO W138F [18] = molecular target: T11, BcTSPO W138F; assay: Tryptophan fluorescence quenching binding assay; conditions: detergent-solubilized TSPO W138F; in words
BcTSPO 34/151-W138F [19] = molecular target: T12, BcTSPO 34/151-W138F; assay: Tryptophan fluorescence quenching binding assay; conditions: detergent-solubilized TSPO 34/151-W138F; in words

C=CC1=C(C)c2cc3[nH]c(cc4nc(cc5[nH]c(cc1n2)c(C)c5CCC(=O)O)C(CCC(=O)O)=C4C)c(C)c3C=C [PpIX, protoporphyrin IX]
as strongly as WT: binding of PpIX compared with WT (BcTSPO W138F [18]) | binding of PpIX compared with WT (BcTSPO 34/151-W138F [19])
approximately 10 fold: Kd value of S22C-PEG relative to that of WT (BcTSPO S22C-PEG)
approximately 17 nM/s: reaction velocity V0 of PpIX degradation (WT BcTSPO) | reaction velocity V0 of PpIX degradation [1] | reaction velocity V0 of PpIX degradation [2] | reaction velocity V0 of PpIX degradation [3]
below 2 nM/s: reaction velocity V0 of PpIX degradation (BcTSPO W138F [10]) | reaction velocity V0 of PpIX degradation (BcTSPO 34/151-W138F [11])
approximately 5 nM/s: reaction velocity V0 of PpIX degradation (BcTSPO W51F [4]) | reaction velocity V0 of PpIX degradation [5] | reaction velocity V0 of PpIX degradation (BcTSPO 34/102-D33P [6]) | reaction velocity V0 of PpIX degradation (BcTSPO 34/102-K98E [7]) | reaction velocity V0 of PpIX degradation (BcTSPO 34/151-D33P [8]) | reaction velocity V0 of PpIX degradation (BcTSPO 34/151-K98E [9])
much higher: dissociation constant Kd of PpIX compared with WT (BcTSPO W51F [12]) | dissociation constant Kd of PpIX compared with WT (BcTSPO 34/151-D33P [13]) | dissociation constant Kd of PpIX compared with WT (BcTSPO 34/151-K98E [14]) | dissociation constant Kd of PpIX compared with WT (BcTSPO 34/102-D33P [15]) | dissociation constant Kd of PpIX compared with WT (BcTSPO 34/102-K98E [16]) | dissociation constant Kd of PpIX compared with WT [17]
